Blank lines part the entries; values can stand above or below the molecule they belong to.
Experiments:
Type in all cases: functional
HT-29 = test: Cytostatic activity against human HT-29 cells
How it was run: (§1)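 NCI-60 human tumor cell line screen run by the US National Cancer Institute under the NIH Developmental Therapeutics Program protocol. A single-dose prescreen at 10 µM came first. Selected compounds then went into the 5-dose assay. Cytostatic activity is reported as GI50 (µM).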

Hs-578T = test: Cytostatic activity against human Hs 578T cells; how it was run: as §1
PC-3 = test: Cytostatic activity against human PC3 cells; how it was run: as §1
COLO 205 = test: Cytostatic activity against human COLO205 cells; how it was run: as §1
DU-145 = test: Cytostatic activity against human DU145 cells; how it was run: as §1
SK-MEL-2 = test: Cytostatic activity against human SK-MEL-2 cells; how it was run: as §1
HCT-116 = test: Cytostatic activity against human HCT116 cells; how it was run: as §1
SK-OV-3 = test: Cytostatic activity against human SKOV3 cells; how it was run: as §1
SK-MEL-28 = test: Cytostatic activity against human SK-MEL-28 cells; how it was run: as §1
HCC 2998 = test: Cytostatic activity against human HCC2998 cells; how it was run: as §1
CCRF-CEM = test: Cytostatic activity against human CCRF-CEM cells; how it was run: as §1
UO-31 = test: Cytostatic activity against human UO31 cells
How it was run: (§2)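 Human tumour cell lines from the NCI-60 panel, tested at the US National Cancer Institute under the NIH Developmental Therapeutics Program protocol. A single-dose prescreen at 10 µM came first. Selected compounds then went to a 5-dose assay, which gave GI50 and TGI values in µM.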

Malme-3M = test: Cytostatic activity against human MALME-3M cells; how it was run: as §1
HCT-15 = test: Cytostatic activity against human HCT15 cells; how it was run: as §1
UACC-257 = test: Cytostatic activity against human UACC257 cells; how it was run: as §2
SNB-75 = test: Cytostatic activity against human SNB75 cells; how it was run: as §2
ACHN = test: Cytostatic activity against human ACHN cells; how it was run: as §1
T47D = test: Cytostatic activity against human T47D cells; how it was run: as §2
OVCAR-8 = test: Cytostatic activity against human OVCAR8 cells; how it was run: as §1
786-0 = test: Cytostatic activity against human 786-0 cells; how it was run: as §1
NCI-H522 = test: Cytostatic activity against human NCI-H522 cells; how it was run: as §1
HOP-62 = test: Cytostatic activity against human HOP62 cells; how it was run: as §1
OVCAR-5 = test: Cytostatic activity against human OVCAR5 cells; how it was run: as §1
LOX IMVI = test: Cytostatic activity against human LOXIMVI cells; how it was run: as §1
SNB-19 = test: Cytostatic activity against human SNB19 cells; how it was run: as §1
CAKI-1 = test: Cytostatic activity against human Caki1 cells; how it was run: as §1
SW-620 = test: Cytostatic activity against human SW620 cells; how it was run: as §2
EKVX = test: Cytostatic activity against human EKVX cells; how it was run: as §1
K562 = test: Cytostatic activity against human K562 cells; how it was run: as §1
BT-549 = test: Cytostatic activity against human BT549 cells; how it was run: as §1
[1] = Cytostatic activity against human […] cells; how it was run: as §1
MDA-MB-468 = test: Cytostatic activity against human MDA-MB-468 cells; how it was run: as §1
SN12C = test: Cytostatic activity against human SN12C cells; how it was run: as §1
NCI-H322M = test: Cytostatic activity against human NCI-H322M cells; how it was run: as §1
KM12 = test: Cytostatic activity against human KM12 cells; how it was run: as §1
NCI/ADR-RES = test: Cytostatic activity against human NCI-ADR-RES cells; how it was run: as §1
NCI-H460 = test: Cytostatic activity against human NCI-H460 cells; how it was run: as §1
U-251 = test: Cytostatic activity against human U251 cells; how it was run: as §2
NCI-H226 = test: Cytostatic activity against human NCI-H226 cells; how it was run: as §1
HOP-92 = test: Cytostatic activity against human HOP92 cells; how it was run: as §1
SR = test: Cytostatic activity against human SR cells; how it was run: as §2
IGROV-1 = test: Cytostatic activity against human IGROV1 cells; how it was run: as §1
A498 = test: Cytostatic activity against human A498 cells; how it was run: as §1
OVCAR-3 = test: Cytostatic activity against human OVCAR3 cells; how it was run: as §1
MDA-MB-231 = test: Cytostatic activity against human MDA-MB-231/ATCC cells; how it was run: as §1
SK-MEL-5 = test: Cytostatic activity against human SK-MEL-5 cells; how it was run: as §1
M14 = test: Cytostatic activity against human M14 cells; how it was run: as §1
SF-268 = test: Cytostatic activity against human SF268 cells; how it was run: as §1
SF-295 = test: Cytostatic activity against human SF295 cells; how it was run: as §1
UACC-62 = test: Cytostatic activity against human UACC62 cells; how it was run: as §2
RXF 393 = test: Cytostatic activity against human RXF393 cells; how it was run: as §1
NCI-H23 = test: Cytostatic activity against human NCI-H23 cells; how it was run: as §1
MDA-MB-435 = test: Cytostatic activity against human MDA-MB-435 cells; how it was run: as §1
SF-539 = test: Cytostatic activity against human SF539 cells; how it was run: as §1
MOLT-4 = test: Cytostatic activity against human MOLT4 cells; how it was run: as §1
MCF7 = test: Cytostatic activity against human MCF7 cells; how it was run: as §1
OVCAR-4 = test: Cytostatic activity against human OVCAR4 cells; how it was run: as §1

GI50 (HT-29): 1.9 µM
GI50 (PC-3): 1.79 µM
GI50 (COLO 205): 1.86 µM
GI50 (DU-145): 1.71 µM
GI50 (SK-MEL-2): 1.96 µM
GI50 (HCT-116): 1.67 µM
GI50 (SK-OV-3): 2.2 µM
GI50 (SK-MEL-28): 1.71 µM
GI50 (HCC 2998): 2.01 µM
GI50 (CCRF-CEM): 1.91 µM
GI50 (HCT-15): 1.79 µM
GI50 (ACHN): 2.02 µM
GI50 (T47D): 1.7 µM
GI50 (OVCAR-8): 1.72 µM
GI50 (786-0): 2.75 µM
GI50 (NCI-H522): 1.32 µM
GI50 (OVCAR-5): 2.07 µM
GI50 (SW-620): 1.68 µM
GI50 (K562): 1.87 µM
GI50 (BT-549): 2.45 µM
GI50 (MDA-MB-468): 1.56 µM
GI50 (NCI-H322M): 3.48 µM
GI50 (NCI-H460): 1.94 µM
GI50 (U-251): 1.36 µM
GI50 (NCI-H226): 2.23 µM
GI50 (OVCAR-3): 1.69 µM
GI50 (MDA-MB-231): 2.03 µM
GI50 (SK-MEL-5): 1.48 µM
GI50 (NCI-H23): 1.86 µM
GI50 (MDA-MB-435): 1.51 µM
GI50 (MOLT-4): 1.45 µM
GI50 (MCF7): 1.45 µM
GI50 (OVCAR-4): 1.6 µM
SMILES: N=C(NO)NS(=O)(=O)c1cc(-c2nc(-c3ccccc3)no2)c(Cl)cc1SCc1ccccc1
TGI (HT-29): 3.49 µM
GI50 (Hs-578T): 2.55 µM
TGI (Hs-578T): 6.36 µM
TGI (PC-3): 3.88 µM
TGI (COLO 205): 3.39 µM
TGI (DU-145): 3.17 µM
TGI (SK-MEL-2): 4.03 µM
TGI (HCT-116): 3.32 µM
TGI (SK-OV-3): 4.55 µM
TGI (SK-MEL-28): 3.46 µM
TGI (HCC 2998): 4.03 µM
TGI (CCRF-CEM): 5.3 µM
GI50 (UO-31): 1.4 µM
TGI (UO-31): 7.64 µM
GI50 (Malme-3M): 1.8 µM
TGI (Malme-3M): 7.42 µM
TGI (HCT-15): 3.83 µM
GI50 (UACC-257): 1.68 µM
TGI (UACC-257): 3.53 µM
GI50 (SNB-75): 1.22 µM
TGI (SNB-75): 3.94 µM
TGI (ACHN): 3.9 µM
TGI (T47D): 3.48 µM
TGI (OVCAR-8): 3.82 µM
TGI (786-0): 7.06 µM
TGI (NCI-H522): 2.97 µM
GI50 (HOP-62): 2.23 µM
TGI (HOP-62): 5.12 µM
TGI (OVCAR-5): 5.31 µM
GI50 (LOX IMVI): 1.63 µM
TGI (LOX IMVI): 4.09 µM
GI50 (SNB-19): 3.56 µM
TGI (SNB-19): 18.7 µM
GI50 (CAKI-1): 1.67 µM
TGI (CAKI-1): 3.65 µM
TGI (SW-620): 3.21 µM
GI50 (EKVX): 1.36 µM
TGI (EKVX): 2.71 µM
TGI (K562): 4.74 µM
TGI (BT-549): 5.23 µM
GI50 [1]: 2.34 µM
TGI [1]: 9.03 µM
TGI (MDA-MB-468): 3.04 µM
GI50 (SN12C): 1.53 µM
TGI (SN12C): 3.27 µM
TGI (NCI-H322M): 16.2 µM
GI50 (KM12): 1.77 µM
TGI (KM12): 3.55 µM
GI50 (NCI/ADR-RES): 2.06 µM
TGI (NCI/ADR-RES): 5.05 µM
TGI (NCI-H460): 3.95 µM
TGI (U-251): 2.84 µM
TGI (NCI-H226): 4.8 µM
GI50 (HOP-92): 1.99 µM
TGI (HOP-92): 9.01 µM
GI50 (SR): 1.43 µM
TGI (SR): 5.88 µM
GI50 (IGROV-1): 2.38 µM
TGI (IGROV-1): 7.53 µM
GI50 (A498): 2.57 µM
TGI (A498): 7.85 µM
TGI (OVCAR-3): 3.12 µM
TGI (MDA-MB-231): 5.24 µM
TGI (SK-MEL-5): 2.86 µM
GI50 (M14): 2.15 µM
TGI (M14): 4.39 µM
GI50 (SF-268): 1.74 µM
TGI (SF-268): 3.95 µM
GI50 (SF-295): 2.05 µM
TGI (SF-295): 5.79 µM
GI50 (UACC-62): 1.84 µM
TGI (UACC-62): 3.83 µM
GI50 (RXF 393): 1.52 µM
TGI (RXF 393): 2.97 µM
TGI (NCI-H23): 4.36 µM
TGI (MDA-MB-435): 3.08 µM
GI50 (SF-539): 2.72 µM
TGI (SF-539): 6.44 µM
TGI (MOLT-4): 3.74 µM
TGI (MCF7): 2.97 µM
TGI (OVCAR-4): 4.06 µM

GI50 (HT-29): 2.95 µM
GI50 (NCI-H522): 2.14 µM
GI50 (NCI-H460): 2.24 µM
GI50 (OVCAR-3): 1.91 µM
SMILES: COc1cc(CSc2cc(Cl)c(-c3nc(-c4ccc(Cl)cc4)no3)cc2S(=O)(=O)NC(=N)NO)cc(OC)c1OC
GI50 (Hs-578T): 4.17 µM
GI50 (UO-31): 3.16 µM
GI50 (Malme-3M): 7.76 µM
GI50 (UACC-257): 9.33 µM
GI50 (SNB-75): 2.95 µM
GI50 (IGROV-1): 3.8 µM
GI50 (M14): 2.19 µM
GI50 (SF-268): 2.95 µM
GI50 (UACC-62): 1.95 µM

GI50 (HT-29): 7.24 µM
GI50 (NCI-H522): 3.8 µM
GI50 (NCI-H460): 4.37 µM
GI50 (OVCAR-3): 4.79 µM
SMILES: COc1cc(CSc2cc(Cl)c(-c3nc(-c4ccccc4)no3)cc2S(=O)(=O)NC(=N)NO)cc(OC)c1OC
GI50 (Hs-578T): 7.41 µM
GI50 (UO-31): 4.47 µM
GI50 (Malme-3M): 13.5 µM
GI50 (UACC-257): 13.2 µM
GI50 (SNB-75): 3.98 µM
GI50 (IGROV-1): 5.62 µM
GI50 (M14): 6.61 µM
GI50 (SF-268): 6.92 µM
GI50 (UACC-62): 3.09 µM

From ChEMBL document CHEMBL2062469, “1-(2-Mercaptobenzenesulfonyl)-3-hydroxyguanidines--novel potent antiproliferatives, synthesis and in vitro biological activity” (2012)
